ADAM10 inh – ADAM10 inhibition, QFRET primary screen; 370,000 compounds, 0.62% hits; recombinant ADAM10, EDANS/DABCYL FRET peptide cleavage, 3 h; inhibition, % at 7 µM; O14672;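 active means inhibition above a per-campaign cutoff equal to the mean of compounds falling between control-based bounds plus 3 SD, cut at about 20% in these data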
SKN-1 block – C. elegans SKN-1 inhibition. C. elegans VP596 Pgst-4::GFP/RFP ratio, acrylamide-induced, 24 h. inhibition, % at 21.8 µM. 360,000 compounds, 0.49% hits;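 active means interference check ratio from 0.5 to 1.5 plus GFP to RFP signal ratio inhibition reaching or exceeding a fixed threshold, cut at about 30% in these data, passing the limit was not always enough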
NR3A LBD binder – modulates the human NR3A ligand-binding domain; NR3A LBD differential scanning fluorimetry, Tm shift; 0% = protein alone, 100% = glycine-bound protein; Tm shift relative to glycine control, % at 25 µM; 340,000 compounds, 2.5% hits;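 active means melting temperature shift of at least 10% of the positive control shift, at one fixed dose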
MT1-MMP act inh – MT1-MMP (human) activation inhibition | GFP/RFP ratio change, % at 20 µM | P50281 | AID 651647 | HT1080 RFP-PRO-GFP cells, GFP/RFP ratio fluorescence, overnight; percent of plate control window, DMSO zero | 360,000 compounds, 0.061% hits;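 active means GFP/RFP ratio change of at least 30% with cell ATP level not reduced by more than half and red fluorescence within 50% of control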
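Assay system: HT1080 cells carrying an RFP-PRO-GFP reporter | Dosing: Single dose of 20 µM compound, 1% DMSO final | Incubation: Cells overnight before dosing, compound overnight, 37 °C, 5% CO2 | Evaluation: GFP/RFP fluorescence ratio | Control set: DMSO and RFP-L50D-GFP cell wells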
ADAM17 inh – inhibitors of human ADAM17; P78536; recombinant ADAM17, EDANS/DABCYL FRET peptide cleavage; inhibition, % at 6.95 µM; 370,000 compounds, 0.83% hits;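 active means inhibition above the mean of compounds lying between control limits plus 3 SD, set per campaign, cut at about 8.5% in these data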
Target sequence (P78536 215-824 limits assumed): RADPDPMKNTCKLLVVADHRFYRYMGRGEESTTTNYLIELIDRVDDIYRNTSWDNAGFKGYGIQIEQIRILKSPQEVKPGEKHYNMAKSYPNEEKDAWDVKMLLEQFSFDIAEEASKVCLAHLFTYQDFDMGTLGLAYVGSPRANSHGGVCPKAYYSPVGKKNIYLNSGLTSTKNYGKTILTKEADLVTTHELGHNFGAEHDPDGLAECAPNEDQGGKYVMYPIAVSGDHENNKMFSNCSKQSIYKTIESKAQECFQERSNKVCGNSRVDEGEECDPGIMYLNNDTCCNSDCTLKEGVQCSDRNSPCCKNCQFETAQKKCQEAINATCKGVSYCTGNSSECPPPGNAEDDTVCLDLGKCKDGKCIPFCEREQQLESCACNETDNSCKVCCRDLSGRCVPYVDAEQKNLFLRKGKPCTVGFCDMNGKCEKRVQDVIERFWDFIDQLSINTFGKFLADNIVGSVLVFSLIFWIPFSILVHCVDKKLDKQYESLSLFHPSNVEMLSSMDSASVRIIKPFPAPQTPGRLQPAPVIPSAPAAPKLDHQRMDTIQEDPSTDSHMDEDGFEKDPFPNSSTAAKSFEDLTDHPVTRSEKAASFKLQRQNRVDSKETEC
MPTP block – blocks calcium-induced mitochondrial swelling | isolated mouse mitochondria, Ca2+ swelling absorbance, 30 min | inhibition, % at 10 µM | 360,000 compounds, 1.4% hits;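 active means inhibition of 50% or more, scaled per plate between neutral and stimulator controls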
Of the large screens only hits and unclear results are named; the others gave an inactive call. The list is not random: actives were taken first. Their share in the collection is about 4.7%.

O=C(/C(=N/N=C/c1ccc(O)c(O)c1)c1ccccc1)c1ccccc1	NR3A LBD binder 21
O=C(CSc1nnnn1C1CCCCC1)Nc1ccc(F)cc1	NR3A LBD binder 18
COc1cc2c(cc1OC)C1=NC(=O)CN1C(SCc1ccccc1C)=N2	NR3A LBD binder 26
O=C(O)c1ccc2c(c1)C(=O)/C(=C/c1ccccc1)C2=O	NR3A LBD binder 26
CCCCCCCN(C(=O)CCl)c1ccccc1C	none
O=C(COC(=O)c1ccc([N+](=O)[O-])o1)NC1CCCCC1	none
Cc1ccc(Nc2nc(Cl)c(C=O)s2)cc1Cl	NR3A LBD binder 21
Cc1ccc(NC(=O)Nc2ccc(S(N)(=O)=O)cc2)cc1	NR3A LBD binder 11.1
O=C(Nc1cc(C(F)(F)F)ccc1N1CCOCC1)c1ccccc1	none
COc1ccc(CCn2c(C)cc(C(=O)COC(=O)c3cnccn3)c2C)cc1	none
COc1cc(C(=O)Nc2ccc(-c3nnc(-c4ccco4)o3)cc2)cc(OC)c1OC	NR3A LBD binder 30
CC1(C)CC(=O)C=C(NC2CCCCCC2)C1	NR3A LBD binder 11
CCOC(=O)c1cc2ccc(OC(=O)c3ccco3)cc2oc1=O	none
CCN(CC)C1=N/C(=C\c2ccc(OC)cc2)C(=O)N1c1ccccc1	NR3A LBD binder 12
CC(=O)Nc1ccc(SC[C@H](Cc2ccccc2)N2CCN(CC(C)C)CCC2=O)cc1	none
CCc1ccc(C(=O)N/N=C/c2ccncc2)s1	none
O=C(NC(=S)NCc1ccccc1)C1CCCCC1	NR3A LBD binder 18
COc1ccc(O)c(-c2cc(-c3cccc(Br)c3)n[nH]2)c1	NR3A LBD binder 16
CCOC(=O)c1c(-c2ccccc2)csc1NC(=O)/C(C#N)=C\c1ccc(O)c(OC)c1	NR3A LBD binder 18
CC(C)[C@H](NC(=O)c1cccc(S(=O)(=O)N2CCOCC2)c1)C(=O)NCc1ccc(F)cc1	none
COc1cccc(/C=N/Nc2nnc3c(n2)[nH]c2ccccc23)c1OC	none
COc1cccc(/C=C2\SC(=O)NC2=O)c1OCc1ccc(C(=O)O)cc1	NR3A LBD binder 15
CC(C)(C)NC(=O)C(OC(=O)Cn1nnc(-c2ccc(F)cc2)n1)c1ccncc1 (centres undefined)	none
CCOC(=O)[C@]12CCCC=C1N(Cc1ccc3c(c1)OCO3)C(=O)[C@H](CC(=O)N1CCOCC1)C2	none (no result: NR3A LBD binder)
COC(=O)c1ccc(NC(=O)Nc2ccc3c(c2)nc(C)n3C)cc1	NR3A LBD binder 25
C=CCOc1cccc(C(=O)N2CCC(CCC(=O)NC3CC3)CC2)c1	NR3A LBD binder 16.1
Cc1cc(NC(=O)CCN2C(=O)/C(=C\c3ccccc3)SC2=S)no1	none
CC(=O)c1ccc(NC(=O)COc2ccccc2C(=O)Nc2ccccc2)cc1	NR3A LBD binder 15.1
COc1ccc(NC(=O)CSc2ccc3nnc(-c4ccccn4)n3n2)c(OC)c1	none
CCc1ccc2c(c1)/C(=N/N(C)C(=S)NC)C(=O)N2	NR3A LBD binder 13
CC[C@@]12C(=O)N(c3cccc(F)c3)C(=O)N1[C@H](c1ccc(F)cc1)[C@@H]1C(=O)N(C3CCCCC3)C(=O)[C@@H]12	none (no result: ADAM10 inh, ADAM17 inh)
O=C(Cn1c(O)c(/C=C2\C=Nc3ccccc32)sc1=O)Nc1ccc2c(c1)OCO2	NR3A LBD binder 11
CC(=O)Nc1cccc(-c2csc(Nc3ncccn3)n2)c1	none (no result: SKN-1 block, NR3A LBD binder, MT1-MMP act inh, MPTP block)
O=C(COC(=O)c1ccc2[nH]c3c(c2c1)CCCC3)Nc1ccccc1Cl	NR3A LBD binder 12.6
O=C(C1=C[C@@H](c2ccc(C(F)(F)F)cc2)C[C@@H](OCc2ccc(CO)cc2)O1)N1CCN(Cc2ccc3c(c2)OCO3)CC1	ADAM10 inh 28.4
Cc1nc(Nc2cccc(F)c2)c2oc3ccccc3c2n1	NR3A LBD binder 28
O=C(NC1CC1)c1ccc(NS(=O)(=O)c2ccccc2)cc1	none
O=c1oc(-c2ccc(O)c(O)c2)cc2cccc(O)c12	NR3A LBD binder 24
NNC(=O)c1cc(-c2ccc(N)cc2)nc2ccc(Br)cc12	NR3A LBD binder 18
CCN(c1ccccc1)S(=O)(=O)c1cc2c(cc1C)N(C)CCO2	none
CCN(CC)S(=O)(=O)c1ccc2[nH]c(=O)cc(C(=O)NCC3CCCO3)c2c1 (centres undefined)	NR3A LBD binder 16.8
NS(=O)(=O)c1ccc(NC(=O)Nc2ccc(C(F)(F)F)cc2)cc1	NR3A LBD binder 19.6
CC(=O)Nc1ccc(NC(=O)c2cc(=O)c3cc(C)c(C)cc3o2)cc1	NR3A LBD binder 12
Cc1nnc(SCC(=O)Nc2ccccc2N2CCOCC2)s1	none
Cc1ccc(OCC(=O)Nc2ccc(S(=O)(=O)N3CCOCC3)cc2)c(C)c1	NR3A LBD binder 11
Cc1nnc(NC(=O)c2ccc(F)c(S(=O)(=O)N3CCCCC3)c2)s1	NR3A LBD binder 16
CC(C(=O)OCC(=O)Nc1ncc(Cl)cc1Cl)N1C(=O)c2ccccc2C1=O (centres undefined)	none
COC(=O)c1ccc(CNC(=O)c2ccc3c(c2)NC(=O)CS3)cc1	none
O=C(Cc1cccc(NC(=O)C2CCN(C(=O)c3ccccc3)CC2)c1)Nc1cccc(C(=O)N2CCCC2)c1	none
Fc1ccc(-n2c(Cc3cccs3)n[nH]c2=S)cc1Cl	none
O=C(Nc1cc(C(F)(F)F)ccc1N1CCCCC1)c1cccc([N+](=O)[O-])c1	none
O=C(CNC(c1ccccc1)c1ccccc1)Nc1ccccc1-c1ccccc1	NR3A LBD binder 17
Cc1cc(NC(=O)CCC(=O)N(Cc2ccco2)C(C(=O)NCC2CCCO2)c2ccncc2)no1 (centres undefined)	none
FC(F)(F)c1nc2ccccc2nc1N/N=C\c1ccccc1	SKN-1 block 37
COC(=O)c1cccc(-n2c(CCC(=O)O)ccc2-c2cccs2)c1	none
CC1CCCCC1NC(=O)C(Cc1ccccc1)NS(=O)(=O)c1cccs1 (centres undefined)	none
Cc1ccc2c(COC(=O)C34CC5CC(CC(C5)C3)C4)cc(=O)oc2c1	none
NS(=O)(=O)c1cccc(NC(=O)c2ccccc2NS(=O)(=O)c2ccc(F)cc2)c1	none
CC(=O)N1CCN(c2ccc(NCc3ccc(F)cc3)cc2)CC1	none
CCOc1ccc(/C=C/C(=O)Nc2cccc(C(C)=O)c2)cc1	NR3A LBD binder 29
CCN(CC)S(=O)(=O)c1ccc2c(c1)nc(CCC(=O)Nc1cccc(C(F)(F)F)c1)n2CC	ADAM17 inh 10
CCN(Cc1ccccc1)S(=O)(=O)c1ccc(C(=O)N(CCCN(C)C)c2nc3cc(C)cc(C)c3s2)cc1	none
Cc1nc(Nc2ccc(Cl)cc2)c2oc3ccccc3c2n1	none (no result: NR3A LBD binder)
CCCCOCCCNC(=O)C1CCCCC1	none
O=C(Nc1ccc2oc(-c3ccncc3)nc2c1)c1ccccc1	none
